B1: tRNA (parent)
chain: GUUCCGUUGGCGUAAUGGUAACGCGUCUCCCUCCUAAGGAGAAGACUGCGGGUUCGAGUCCCGUACGGAACG

Fewer inactive variants are shown than the library holds.

The variants in the series derive from B1. Kind of series: yeast fitness relative to wild type (ratio to wild type); higher = fitter; tRNA-Arg(CCU), competitive growth, 37 C, YPD. The method, boiled down: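 Start and end populations of a pooled competition were compared by 100-nucleotide paired-end sequencing of gene amplicons. The Saccharomyces cerevisiae strains carried tRNA-Arg(CCU) gene variants at the native genomic locus, synthesised with a 3% per-site mutation rate at 69 sites, and competed in YPD at 37°C for 24 hours in six parallel replicates. Darwinian fitness relative to wild type was based on the change in genotype frequencies. Genotypes required ≥ 100 starting reads, and estimates < 0.5 were set to 0.5.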
Turning to C22U C33G G41C, the yeast fitness is ≤ 0.5.
For U2A A21G A36U, the yeast fitness is 0.624.
Turning to U3A G17A C22U A43C A69C, the yeast fitness is ≤ 0.5.
Under U13C A14G G56C stands ≤ 0.5; under A20C C33A A40C, 0.7; under C29G C33G G52C, 0.579.
In the case of C61U A69G, the yeast fitness is 0.878.
With C27A C34U C62U U64C, the yeast fitness was ≤ 0.5.
As for A21G C22U A42U A69U, the figure is ≤ 0.5; as for G6A G39C G44C C46U, ≤ 0.5; as for A21G U53A A57U, 0.516.
G10A A36C C66U: the yeast fitness is ≤ 0.5.
On to A36G A65U G67A, for which the yeast fitness worked out at 0.502.
Take A20C U28G C46A: the yeast fitness is 0.531.
C5U U47C A57C: the yeast fitness was ≤ 0.5.
Turning to C24U U47C G67C, the yeast fitness was 0.688.
In the case of U32A C34G G68A A69U A70U, the yeast fitness was ≤ 0.5.
C30U C33G A69C: the yeast fitness came out at 0.546.
With C24A C62G A70U, the yeast fitness turned out to be 0.562.
Regarding C11A A21U A43U G58C C60A C66U, the yeast fitness is 0.563.
For the variant G17A C30G A40C A42G, the yeast fitness was ≤ 0.5.
Turning to C4A A15C U35G, the yeast fitness was ≤ 0.5.
On to C29U U32A, for which the yeast fitness is 0.83.
For U3A C30G G38C, the yeast fitness was determined as 0.987.
Take U7G A37U C46G: the yeast fitness was ≤ 0.5.
With C4G U32A C34G G41C, the yeast fitness was ≤ 0.5.
Take G17A C60G G67A: the yeast fitness was ≤ 0.5.
For C4U G23A U26C, the yeast fitness was ≤ 0.5.
For C4G G56C, the yeast fitness came to 0.699.
Regarding C49G C61A, the yeast fitness was found to be 0.808.
With C31G G58A, the yeast fitness is 0.785.
As for G50A G51C, the figure is 0.585.
In the case of U8A G9C A15G U54A, the yeast fitness was ≤ 0.5.
Under C31G C34G stands 0.629; under C4G C5A U19A C24G C29G, ≤ 0.5; under G17C C29U A70U, ≤ 0.5.
Consider A14C C30A C33G C46U, for which the yeast fitness is ≤ 0.5.
Consider C22A G39C A43U U53C, for which the yeast fitness is 0.723.
U7A C62U: the yeast fitness was 0.888.
As for C5A C29A A57G, the figure is ≤ 0.5; as for U2C U8A G17C G38A, ≤ 0.5.
Turning to G6C C33G G41C G56C G58A G63C A65U, the yeast fitness is ≤ 0.5.
As to U35C A42U C62G, the yeast fitness stood at 0.546.
As for U3A G9A A14G C49U, the figure is ≤ 0.5; as for U7C G9C G41A, ≤ 0.5; as for C49A U54G, 0.584.
Regarding U8A U28C C33A, the yeast fitness was ≤ 0.5.
As for C27U G58A, the yeast fitness is 0.899.
On to A21C U32C C46U C66U, for which the yeast fitness was determined as 0.585.
Consider G25C G38C G48C C49G, for which the yeast fitness was ≤ 0.5.
A37C C46G G51A G52A: the yeast fitness is ≤ 0.5.
For U3C C31G G51C, the yeast fitness came out at 0.55.
As to G10U A20C A57G, the yeast fitness amounted to 0.511.
C5A A14C A15G G58C C60U C66G: the yeast fitness is ≤ 0.5.
As to G12C U47G, the yeast fitness was determined as 0.602.
With U32C A69G, the yeast fitness is 0.882.
As for G9A C11U A14G C29A, the figure is ≤ 0.5; as for C4G A21G, 0.997.
As to U2A G63C, the yeast fitness is 0.673.
In the case of C5U G10A C34U G68U A69U, the yeast fitness is 0.505.
Under U35C G51U C61U stands 0.53; under G10A C34U A43G, ≤ 0.5.
With U26G C30A G68C, the yeast fitness worked out at 0.531.
With U2G A15U U35G U53G, the yeast fitness is ≤ 0.5.
On to G25A G51A, for which the yeast fitness amounted to 0.861.
On to C29G A43G C49G, for which the yeast fitness is 0.532.
In the case of U16A C24U G44C C61U, the yeast fitness was 0.66.
As for A14U A37U C66U, the yeast fitness was ≤ 0.5.
Consider U26A A43G, for which the yeast fitness amounted to 0.832.
As for U8A G56A G67C, the figure is ≤ 0.5.
With A40U U54A A70U, the yeast fitness was 0.548.
As to C30G A37G C55G, the yeast fitness was 0.537.
As for A21C C34G C46U, the figure is ≤ 0.5.
On to U3A C24U A45C, for which the yeast fitness was determined as 0.688.
As to C29U A57G, the yeast fitness was 0.908.
As to A40C G67U G68C, the yeast fitness is 0.585.
As for A15G G18A A45C, the figure is 0.57.
Consider A21G G39A G63A A70G, for which the yeast fitness turned out to be 0.619.
With U19A U47A G58C, the yeast fitness was found to be 0.602.
Consider C30A G58C, for which the yeast fitness was 1.
Consider C27A U28A C30G G67A, for which the yeast fitness came to 0.587.
For the variant C31G A37U G48C, the yeast fitness was 0.528.
On to A21C C33G A37U U64G, for which the yeast fitness turned out to be 0.617.
For the variant C11U C24G C61A, the yeast fitness came out at 0.569.
For the variant C24G C31U A43G A45C U64A, the yeast fitness was ≤ 0.5.
Turning to U3A U8C A14C C61U, the yeast fitness is ≤ 0.5.
Turning to C27A A40G C46G C62G, the yeast fitness came out at 0.687.
In the case of C11U A14U G18A G41A A42C G50C A70G, the yeast fitness turned out to be 0.552.
On to C22U C49A A69G, for which the yeast fitness was ≤ 0.5.
Turning to G6A C22G G44C A70C, the yeast fitness was ≤ 0.5.
With G18C G51A C66A, the yeast fitness was found to be 0.537.
In the case of C34A C66A, the yeast fitness amounted to 0.509.
On to C4U G52A U59A, for which the yeast fitness came to 0.592.
For G6A A14U G23U, the yeast fitness is ≤ 0.5.
For the variant C4U C30A U54C, the yeast fitness was found to be 0.739.
Take G9A G12C G17A C22G C30U C34G: the yeast fitness is ≤ 0.5.
For U7G C30U C60U A69C, the yeast fitness is 0.576.
Under C30A A37G C55U A57G U64A stands ≤ 0.5; under G18C G67C, 0.656.
As to G17A C27G C29G A43G, the yeast fitness came to 0.561.
As for C4A U13A, the figure is 0.595; as for C24G A57U G67C, 0.612; as for U19G C49U C60A C66G, ≤ 0.5.
On to G18C A36U A57U, for which the yeast fitness is ≤ 0.5.
As for C49G G68A, the figure is 0.953.
Under C27A C33G A45C stands 0.53; under C29G A36U A45U C55A, ≤ 0.5; under U2C A14G C29A C46G, ≤ 0.5.
For the variant G23C G25A C30G A65C, the yeast fitness is ≤ 0.5.
In the case of U3C C31G A57G, the yeast fitness turned out to be 0.589.
Under C5U C31G stands 0.918.
With C4G A14C G25C U54A C66G, the yeast fitness was ≤ 0.5.
Turning to G17A G41A C60G A65G, the yeast fitness is ≤ 0.5.
U16G G17A C33A: the yeast fitness came to 0.539.
For A36C C55U U59A, the yeast fitness was ≤ 0.5.
Take G23C C31U C55A: the yeast fitness was ≤ 0.5.
Take C5G G51A G52A: the yeast fitness is ≤ 0.5.
Regarding C11A C29G, the yeast fitness was 0.654.
On to U13A U28A, for which the yeast fitness was determined as 0.772.
Take G10A C61G: the yeast fitness is ≤ 0.5.
G17C C24G U28A C30U G52A: the yeast fitness was ≤ 0.5.
As for A20G C22G C27G C30U C31G G51C G67A A69U, the figure is ≤ 0.5; as for C4A A43C, 0.89; as for C4U C30U U53G G56C C62G, ≤ 0.5.
As for A36C A40G G48A A65U C66U A69U, the figure is ≤ 0.5; as for C5G G10C A37U G38A, ≤ 0.5; as for U19G A57G A70U, 0.731.
For the variant G25C G41C C46U U59C A65U, the yeast fitness is ≤ 0.5.
As for C4A U7C A36G G41A C49A G67U, the figure is ≤ 0.5; as for G6A C33G C34G, ≤ 0.5; as for C4A A15G G17A C33U A57U U59C, ≤ 0.5.
In the case of C11G U16A C24U G50C C66U, the yeast fitness was ≤ 0.5.
A43U A65C: the yeast fitness came out at 0.952.
In the case of C29G U32G G38A U53C C66U, the yeast fitness was ≤ 0.5.
On to U3G C33A G52A, for which the yeast fitness amounted to 0.651.
For the variant C4A U26G C66U, the yeast fitness was ≤ 0.5.
For A42G C62U G68A, the yeast fitness is 0.79.
With C24A G63A, the yeast fitness stood at 0.658.
Under C4U U28G C60A stands 0.503.
Under U7C A36G A43U stands 0.535; under G9A A15C A69U, 0.86.
In the case of A37U G50C G67A, the yeast fitness is ≤ 0.5.
In the case of A15U G23C G41A C49A, the yeast fitness was ≤ 0.5.
With U13A A57G A69C, the yeast fitness was found to be 0.503.
As for A21C A37G, the figure is 0.638.
For the variant C4U C11G C29U U35C, the yeast fitness is ≤ 0.5.
Take C4A G10A G23A U28C C55G C60A: the yeast fitness was ≤ 0.5.
As for A43U C55A C66U, the figure is 0.6; as for G39C C62U G63C, ≤ 0.5; as for C5G A42G A70C, 0.805.
Take G39A U53A G68C: the yeast fitness is ≤ 0.5.
On to U32A C46A U53A, for which the yeast fitness is ≤ 0.5.
Consider U3A U8C G38C, for which the yeast fitness was ≤ 0.5.
With U8C G10A C11G G12C C29G, the yeast fitness is ≤ 0.5.
As for C11A G12A G48A G50A, the figure is ≤ 0.5; as for U2A G9C, 0.716; as for C22U C31G G51C C62A, ≤ 0.5.
Take A20C G48C C66U: the yeast fitness was determined as 0.73.
As for G17A C55G A70C, the yeast fitness was ≤ 0.5.
Under G17A C27G G67A stands 0.573; under C30A G41C A45G G67C, ≤ 0.5; under A21C C30U A36C, ≤ 0.5.
Consider C5U U13C C24G U26C A37G U54G, for which the yeast fitness is ≤ 0.5.
With A14C U19A G39C, the yeast fitness was ≤ 0.5.
Under A21U C22U G48A A57U stands ≤ 0.5; under G25A C29A, 0.609; under G9C G17A U64C, ≤ 0.5.

For the origin of these results see the RNAGym collection of RNA variant scans (doi:10.1126/science.aae0568).
